The subject of one experiment is Escherichia coli. The experiment in a line: Antimicrobial activity against Escherichia coli at 100 ug/disk measured every 24 hrs for 4 days by disk diffusion assay. In kind it is functional, organism-based. The method, boiled down:
(§1)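 Bacteria grown on nutrient agar. Plates spread with 0.6 mL of a 24 h nutrient-broth culture and dried 1 h. Sample applied in 10 μL MeOH to 7-mm paper disks, air-dried 1 h, placed on plates. Zones of inhibition read every 24 h for 4 days. Tetracycline 10 μg/disk positive control; MeOH 10 μL/disk negative control.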
(In general: Agar diffusion results depend on both activity and mobility in agar.)

Experiment [1] concerns Caco-2. The experiment in a line: Cytotoxicity against human Caco2 cells after 72 hrs by XTT assay. It is filed as functional, cell-based. The note with it: Caco-2, 72 h. An outline of the steps:
(§2)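 Cell viability measured by XTT cell proliferation kit (XTT Cell Proliferation Kit II) on Caco-2, MCF-7 and HepG2/C3A lines; IC50 values derived.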
Background: Tetrazolium assays rely on reduction of a dye to a coloured formazan, in cell work by metabolically active cells.

The next experiment concerns Colletotrichum acutatum. The experiment in a line: Antimicrobial activity against Colletotrichum acutatum at 100 ug/disk measured every 24 hrs for 4 days by disk diffusion assay. In kind it is functional, organism-based. The method, boiled down:
(§3)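 Fungi grown on potato dextrose agar. Plates spread with 0.6 mL conidial suspension (ca. 1×10^6 conidia/mL H₂O) and dried 1 h. Sample applied in 10 μL MeOH to 7-mm paper disks, air-dried 1 h, placed on plates. Zones of inhibition read every 24 h for 4 days. Filipin 10 μg/disk positive control; MeOH 10 μL/disk negative control.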

For experiment [2], the system named is MCF7. The experiment in a line: Cytotoxicity against human MCF7 cells after 72 hrs by XTT assay. It is filed as functional, cell-based. The note with it: MCF7, 72 h. An outline of the steps: as §2
The subject of the next experiment is Beauveria bassiana. The experiment is described as follows: Antimicrobial activity against Beauveria bassiana ARSF 8354 at 100 ug/disk measured every 24 hrs for 4 days by disk diffusion assay. It is filed as functional. An outline of the steps: as §3
The next experiment has as its system Botrytis cinerea. The experiment is described as follows: Antimicrobial activity against Botrytis cinerea at 100 ug/disk measured every 24 hrs for 4 days by disk diffusion assay. It is filed as functional, organism-based. An outline of the steps: as §3
For the next experiment, the system named is Drosophila melanogaster. The experiment in a line: Insecticidal activity against Drosophila melanogaster at 100 ug. In kind it is functional, organism-based.
Another experiment concerns Bacillus cereus. The experiment is described as follows: Antimicrobial activity against Bacillus cereus at 100 ug/disk measured every 24 hrs for 4 days by disk diffusion assay. It is filed as functional, organism-based. The method, boiled down: as §1
A further experiment deals with Aedes aegypti. The experiment in a line: Insecticidal activity against Aedes aegypti larvae at 100 ug/ml. In kind it is functional, organism-based.
A short description of experiment [3]: Cytotoxicity against human HepG2/C3A cells after 72 hrs by XTT assay. In kind it is functional, cell-based. An outline of the steps:
as §2

Experiment [4] has as its system Caco-2. The experiment in a line: Cytotoxicity against human Caco2 cells at 100 uM after 72 hrs by XTT assay. It is filed as functional, cell-based.
The test system of experiment [5] is MCF7. The experiment in a line: Cytotoxicity against human MCF7 cells at 100 uM after 72 hrs by XTT assay. It is filed as functional, cell-based.

Experimental findings from ChEMBL document CHEMBL2010649, “Metacridamides A and B, macrocycles from conidia of the entomopathogenic fungus Metarhizium acridum” (J Nat Prod, 2012) are described below.

As usually defined, the pIC50 is −log10 of the IC50, conventionally taken in molar units. A low value points to a large IC50.

Each structure is given as a SMILES string. pIC50: −log10 of the molar value. Calls of active or inactive are those of the source. The calls are words filed in the database; no cut-off is given here.

Consider `CC[C@H](C)C[C@H](C)[C@H]1OC(=O)[C@H](Cc2ccccc2)NC(=O)/C(C)=C/[C@H](C)[C@@H](O)/C(C)=C/[C@H](C)[C@H](OC(C)=O)/C(C)=C/[C@@H]1C` [METACRIDAMIDE A], for which the “inhibition zone (IZ)” value with Escherichia coli, in the experiment on Colletotrichum acutatum, with Beauveria bassiana, in the experiment with Botrytis cinerea and in the experiment on Bacillus cereus was “inactive” each time. The pIC50 in the experiment with Caco-2 [1] was 5.21; in the experiment on MCF7 [2] it was 4.96; in experiment [3], 4.97. Moreover, the outcome in the experiment with Drosophila melanogaster and with Aedes aegypti was inactive.
Regarding `CC[C@H](C)C[C@H](C)[C@H]1OC(=O)[C@H](Cc2ccccc2)NC(=O)/C(C)=C/[C@H](C)[C@@H](O)/C(C)=C/[C@H](C)[C@H](O)/C(C)=C\[C@@H]1C` [METACRIDAMIDE B], the result with Caco-2 [4] and in the experiment on MCF7 [5] was inactive. Further, the pIC50 in experiment [3] was 4.74.
